In brackets after ≈: the same amount, converted by molar mass.
Legend:
[1] = (§1) Inhibition of Pseudomonas aeruginosa beta-lactamase PDC3 expressed in Escherichia coli BL21 (DE3) RP CodonPlus incubated for 5 mins before nitrocefin substrate addition by spectrophotometry
Summary of the method: (§2)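 PDC-3 from P. aeruginosa 18SH subcloned in pET 24a, expressed in E. coli BL21(DE3) RP CodonPlus (37 °C, 0.5 mM IPTG at A600 0.6), purified by isoelectric focusing and FPLC.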

Pseudomonas aeruginosa = assay: as §1; conditions: TDE = time-dependent effect; summary of the method: as §2
[2] = (§3) Inhibition of Enterobacter cloacae beta-lactamase P99 expressed in Escherichia coli AS226-51 incubated for 5 mins before nitrocefin substrate addition by spectrophotometry
Summary of the method: (§4)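 P99 expressed from pCS980 in E. coli AS226-51, grown in SOB with kanamycin at 37 °C and induced with 0.5 mM IPTG at A600 0.6. Purified by preparative isoelectric focusing, gel filtration and cation exchange. Inhibitor preincubated with enzyme for 5 min in 10 mM PBS pH 7.4 at room temperature. […] Ki = IC50/(1+[S]/Km).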

Enterobacter cloacae = assay: as §3; conditions: TDE = time-dependent effect; summary of the method: as §4
Escherichia coli [3] = assay: Potentiation of cefotaxime-induced antimicrobial effect against wild type Escherichia coli DH10B assessed as cefotaxime MIC at 4 ug/ml by agar dilution method; assay type: functional
[4] = Inhibition of beta-lactamase PDC-3 (unknown origin) expressed in Escherichia coli DH10B assessed as cefotaxime MIC at 4 ug/ml by agar dilution method
Summary of the method: (§5)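 MICs by cation-adjusted Mueller-Hinton agar dilution following CLSI standards. E. coli DH10B carried blaPDC-3 (from P. aeruginosa 18SH) or blaP99 subcloned in pBC SK(-). Cefotaxime was varied from 0 to 64 µg/ml, with boronate held constant at 4 µg/ml.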

[5] = Inhibition of beta-lactamase P99 (unknown origin) expressed in Escherichia coli DH10B assessed as cefotaxime MIC at 4 ug/ml by agar dilution method; summary of the method: as §5
Escherichia coli [6] = assay: Antimicrobial activity against wild type Escherichia coli DH10B by agar dilution method; assay type: functional
Summary of the method: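 MICs by cation-adjusted Mueller-Hinton agar dilution following CLSI standards. The E. coli DH10B host carried no β-lactamase gene.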

Escherichia coli [7] = assay: Antimicrobial activity against wild type Escherichia coli DH10B producing beta-lactamase PDC3 by agar dilution method; assay type: functional
Summary of the method: (§6)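 E. coli DH10B carrying bla genes in pBC SK(-) vector; MICs in µg/mL by agar dilution on cation-adjusted Mueller-Hinton agar per CLSI standards.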

Escherichia coli [8] = assay: Antimicrobial activity against wild type Escherichia coli DH10B producing beta-lactamase P99 by agar dilution method; assay type: functional; summary of the method: as §6

SMILES	IC50 [1] [nM]	time-dependent effect (Pseudomonas aeruginosa)	IC50 [2] [nM]	inhibition (Enterobacter cloacae)	Ki [1] [nM]	Ki [2] [nM]	MIC (Escherichia coli [3]) [µg/mL]	MIC [4] [µg/mL]	MIC [5] [µg/mL]	MIC (Escherichia coli [6]) [µg/mL]	MIC (Escherichia coli [7]) [µg/mL]	MIC (Escherichia coli [8]) [µg/mL]
CC(C)(O)c1cn(C[C@H](NC(=O)Cc2cccs2)B(O)O)nn1	250	tde	420	tde								
O=C(Cc1cccs1)NCB(O)O	3300	tde	2700	tde	411	450	< 0.125	2	2			
O=C(Cc1ccccc1)N[C@@H](Cn1cc(-c2ccccc2)nn1)B(O)O	300	tde	150	tde								
O=C(Cc1ccccc1)N[C@@H](Cn1cc(-c2cccc(C(=O)O)c2)nn1)B(O)O	120	tde	110	tde								
CC(=O)N[C@@H](Cn1cc(-c2ccccc2)nn1)B(O)O	9300	tde	13200	tde								
Nc1cccc(-c2cn(C[C@H](NC(=O)Cc3ccccc3)B(O)O)nn2)c1	400	tde	600	tde								
O=C(Cc1ccccc1)N[C@@H](Cn1cc(C(=O)O)nn1)B(O)O	230	tde	110	tde								
O=C(Cc1cccs1)N[C@@H](Cn1cc(-c2cccc(C(=O)O)c2)nn1)B(O)O	67	tde	84	tde	8	14	< 0.125	1	4			
Nc1cccc(-c2cn(C[C@H](NC(=O)Cc3cccs3)B(O)O)nn2)c1	280	tde	360	tde								
CC(=O)N[C@@H](Cn1cc(C(C)(C)O)nn1)B(O)O	18400	tde	71000	tde								
CO/N=C(\C(=O)N[C@@H]1C(=O)N2C(C(=O)O)=C(COC(C)=O)CS[C@H]12)c1csc(N)n1 [CEFOTAXIME]										< 0.125	16 (≈ 35.1 µM)	16 (≈ 35.1 µM)
O=C(Cc1cccs1)N[C@@H](Cn1ccnn1)B(O)O	1300	tde	800	tde	164	134						
CC(=O)N[C@@H](Cn1cc(C(=O)O)nn1)B(O)O	5000	tde	27100	tde								
O=C(Cc1cccs1)N[C@@H](Cn1cc(-c2ccccc2)nn1)B(O)O	300	tde	320	tde								
O=C(Cc1cccs1)N[C@@H](Cc1cccc(C(=O)O)c1)B(O)O	150	tde	100	tde	13	15	< 0.125	4	4			
O=C(Cc1cccs1)N[C@@H](Cn1cc(C(=O)O)nn1)B(O)O	35	tde	140	tde	4	23	< 0.125	0.5	2			
CC(C)(O)c1cn(C[C@H](NC(=O)Cc2ccccc2)B(O)O)nn1	1180	tde	660	tde								

Reference: ChEMBL document CHEMBL3585244, “Click Chemistry in Lead Optimization of Boronic Acids as β-Lactamase Inhibitors” (J Med Chem, 2015)
